Calls of active or inactive are those of the source. The rule behind the calls is not given here.
Key:
A549/TR [1] = assay: Induction of apoptosis in human A549/TR cells expressing NQO1 assessed as increase in cleaved p53 level up to 10 uM treated post DIC addition by Western blot analysis; type: functional, cell-based
How it was run: (§1)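 A549/Taxol cells treated with graded concentrations up to 10 µM, with or without pretreatment with 50 µM dicoumarol or 10 mM N-acetylcysteine. Cells then harvested, washed in cold PBS and trypsinized. Lysates probed by Western blot for cleaved PARP and p53.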

[2] = target: NAD(P)H dehydrogenase [quinone] 1 (Homo sapiens) (UniProt P15559); assay: Substrate activity at recombinant human NQO1 assessed as reduction in PARP-1 hyperactivation by measuring depletion of ATP level at 10 uM measured up to 300 mins
How it was run: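 A549/Taxol cells treated with compound at 10 µM, with or without 50 µM DIC or 10 mM NAC pretreatment, harvested at indicated times; PAR formation by Western blot, plus intracellular ATP and NAD+ levels.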

[3] = Toxicity in nude mouse xenografted with human A549/TR cells expressing NQO1 assessed as effect on body weight at 15 to 30 mg/kg, iv treated every other day for 3 weeks measured every day; type: organism-based; conditions: in vivo, 504 h
How it was run: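 Tumor-bearing nude mice (A549/Taxol xenograft) injected iv via tail vein at 15 or 30 mg/kg every other day for 3 weeks, vehicle as control; body weight tracked over the treatment period.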

[4] = Cardiotoxicity in nude mouse xenografted with human A549/TR cells expressing NQO1 at 15 to 30 mg/kg, iv treated every other day for 3 weeks by hematoxylin and eosin staining based optical microscopic analysis; type: toxicity, organism-based; conditions: in vivo, 504 h
How it was run: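 Nude mice bearing A549/Taxol xenografts given saline, 15 or 30 mg/kg by tail-vein injection every other day, or Taxol 2 mg/kg, for 3 weeks. Mice then euthanized. Major organs examined by H&E staining. Blood collected for biochemistry: TP, ALB, GLB, AST, BUN, LDH.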

A549/TR [5] = assay: Induction of apoptosis in human A549/TR cells expressing NQO1 assessed as viable cells at 1 uM after 24 hrs by Annexin V-FITC/propidium iodide based flow cytometric analysis (reference value: 93.16%); type: functional; conditions: read-out: Activity
How it was run: (§2)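 A549/Taxol cells exposed 24 h to 1, 5 or 10 µM. The 10 µM arms included pretreatment with 50 µM dicoumarol or 10 mM N-acetylcysteine. Cells stained with Annexin V-FITC and propidium iodide, and populations quantified by flow cytometry.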

A549/TR [6] = assay: Induction of apoptosis in human A549/TR cells expressing NQO1 assessed as necrotic cells at 1 uM after 24 hrs by Annexin V-FITC/propidium iodide based flow cytometric analysis (reference value: 3.91%); type: functional; how it was run: as §2
A549/TR [7] = assay: Induction of apoptosis in human A549/TR cells expressing NQO1 assessed as late apoptotic cells at 10 uM treated post NAC addition and measured after 24 hrs by Annexin V-FITC/propidium iodide based flow cytometric analysis (reference value: 2.49%); type: functional; how it was run: as §2
[8] = target: NAD(P)H dehydrogenase [quinone] 1 (Homo sapiens) (UniProt P15559); assay: Substrate activity at recombinant human NQO1 assessed as induction of ROS generation at 1 to 10 uM after 3 hrs by DCF-DA staining based fluorescence laser scanning confocal microscopic analysis
How it was run: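 A549/Taxol cells seeded at 1 x 10^6 per well, grown 24 h, treated with compound at 1 and 10 µM for 3 h (± pretreatment with 50 µM DIC or 10 mM NAC), loaded with 10 µM DCFH-DA 30 min at 37 °C, fixed in 4% formaldehyde 20 min, PBS washed, imaged by laser scanning confocal microscopy.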

A549/TR [9] = assay: Induction of apoptosis in human A549/TR cells expressing NQO1 after 24 hrs by Annexin V-FITC/propidium iodide based flow cytometric analysis; type: functional, cell-based; how it was run: as §2
[10] = Selectivity ratio of IC50 for NQO1 deficient human L02 cells to IC50 for human A549/TR cells expressing NQO1; type: toxicity; conditions: NQO1-deficient L02 cells and A549/TR cells expressing NQO1, read-out: Ratio IC50
How it was run: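 MTT assay: cells seeded at 1 x 10^4 cells/mL, attached overnight, exposed to compound (1-100 µM) for 4 h, then fresh medium for 72 h at 37 °C, 5% CO2; MTT 4 h, formazan in DMSO read at 560 nm. IC50 taken; ratio = IC50(L02)/IC50(A549/Taxol); at least three technical replicates.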

A549/TR [11] = assay: Induction of apoptosis in human A549/TR cells expressing NQO1 assessed as late apoptotic cells at 10 uM treated post DIC addition and measured after 24 hrs by Annexin V-FITC/propidium iodide based flow cytometric analysis (reference value: 2.49%); type: functional; how it was run: as §2
A549/TR [12] = assay: Antitumor activity against human A549/TR cells expressing NQO1 xenografted in nude mouse assessed as increase in karyprrhexis at 15 to 30 mg/kg, iv treated every other day for 3 weeks by hematoxylin and eosin staining based optical microscopic analysis; type: functional, organism-based
How it was run: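 A549/Taxol tumor-bearing nude mice dosed by tail-vein injection every other day for three weeks (15 or 30 mg/kg; Taxol reference 2 mg/kg; vehicle controls). Tumor volume followed over treatment, tumors weighed at end, body weight monitored. Tumor sections stained with H&E for necrosis and karyorrhexis.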

A549/TR [13] = assay: Induction of apoptosis in human A549/TR cells expressing NQO1 assessed as late apoptotic cells at 5 uM after 24 hrs by Annexin V-FITC/propidium iodide based flow cytometric analysis (reference value: 2.49%); type: functional; how it was run: as §2
[14] = Nephrotoxicity in nude mouse xenografted with human A549/TR cells expressing NQO1 assessed as blood urea nitrogen level at 15 to 30 mg/kg, iv treated every other day for 3 weeks […]; type: toxicity, organism-based; conditions: in vivo, 504 h
How it was run: (§3)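 A549/Taxol xenograft nude mice dosed by tail-vein injection at 15 or 30 mg/kg every other day for three weeks; saline vehicle group. Afterwards mice were euthanized, major organs H&E stained, and blood taken for biochemistry (TP, ALB, GLB, AST, BUN, LDH); tumor tissue assayed for ROS and GSH.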

A549/TR [15] = assay: Induction of apoptosis in human A549/TR cells expressing NQO1 assessed as early apoptotic cells at 5 uM after 24 hrs by Annexin V-FITC/propidium iodide based flow cytometric analysis (reference value: 0.43%); type: functional; how it was run: as §2
A549/TR [16] = assay: Induction of apoptosis in human A549/TR cells expressing NQO1 assessed as increase in cleaved PARP level up to 10 uM treated post NAC addition by Western blot analysis; type: functional, cell-based; how it was run: as §1
[17] = target: NAD(P)H dehydrogenase [quinone] 1 (Homo sapiens) (UniProt P15559); assay: Substrate activity at recombinant human NQO1 assessed as induction of DNA damage at 10 uM treated post NAC addition and measured after 2 hrs by propidium iodide staining based laser scanning confocal microscopic analysis
How it was run: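 Comet assay in A549/Taxol cells exposed 2 h to compound (10 µM) or 2 mM H2O2, with or without DIC or NAC pretreatment; comet tail lengths measured in arbitrary units.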

A549/TR [18] = assay: Induction of apoptosis in human A549/TR cells expressing NQO1 assessed as viable cells at 5 uM after 24 hrs by Annexin V-FITC/propidium iodide based flow cytometric analysis (reference value: 93.16%); type: functional; conditions: read-out: Activity
[19] = Toxicity in nude mouse xenografted with human A549/TR cells expressing NQO1 assessed as damage to lung at 15 to 30 mg/kg, iv treated every other day for 3 weeks by hematoxylin and eosin staining based optical microscopic analysis; type: organism-based; conditions: in vivo, 504 h; how it was run: as §3
A549/TR [20] = assay: Induction of apoptosis in human A549/TR cells expressing NQO1 assessed as late apoptotic cells at 1 uM after 24 hrs by Annexin V-FITC/propidium iodide based flow cytometric analysis (reference value: 2.49%); type: functional; how it was run: as §2

NAD(P)H dehydrogenase [quinone] 1 (Homo sapiens), sequence (P15559 whole entry): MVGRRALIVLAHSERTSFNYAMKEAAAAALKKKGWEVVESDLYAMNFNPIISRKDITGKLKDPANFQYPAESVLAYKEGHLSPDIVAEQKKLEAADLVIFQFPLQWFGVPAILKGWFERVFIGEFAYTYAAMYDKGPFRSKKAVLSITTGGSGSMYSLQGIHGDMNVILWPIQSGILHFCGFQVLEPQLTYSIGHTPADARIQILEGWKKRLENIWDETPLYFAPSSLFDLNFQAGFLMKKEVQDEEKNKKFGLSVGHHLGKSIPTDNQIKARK

- Activity [2]: Active
- Activity [8]: Active
SMILES: N#Cc1nc2c(nc1C#N)-c1cc(F)c(F)cc1C2=O
- Activity (A549/TR [1]): Active
- Activity [3]: Non-Toxic
- Activity [4]: Non-Toxic
- viability at 1 µM (A549/TR [5]): 64.6%
- Activity (A549/TR [6]): 7.16%
- Activity (A549/TR [7]): 2.11%
- Activity (A549/TR [9]): Dose-dependent effect
- selectivity ratio [10]: 50.3
- Activity (A549/TR [11]): 4.64%
- Activity (A549/TR [12]): Active
- Activity (A549/TR [13]): 9.28%
- Activity [14]: Non-Toxic
- Activity (A549/TR [15]): 33.6%
- Activity (A549/TR [16]): Active
- Activity [17]: inactive
- viability at 5 µM (A549/TR [18]): 49.7%
- Activity [19]: Non-Toxic
- Activity (A549/TR [20]): 12.92%
